Some results are limits rather than exact numbers.

The source of these data is paper PMC5487498 (World Journal of Gastroenterology, 2017).

Holding throughout (assay): MTS cell proliferation/viability assay
The test system of assay [1] is CaCo-2. The format is cell-based, human. The note with it: read-out: IC50 CaCo-2, 72 h incubation. In a few lines: (§1)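 Cells were seeded at 10 × 10^3 cells/well and exposed 24 h later to test compound at 100, 50, 10, 5, 1 and 0.1 μmol/L for 72 h. MTS was then added for 2 h and absorbance read at 490 nm, with untreated control taken as 100%. HCT116 was grown in RPMI 1640; Caco-2 and murine 3T3 fibroblasts in high-glucose DMEM with pyruvate, 10% FBS and penicillin/streptomycin, at 37 °C and 5% CO2.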

Assay [2] has as its system HCT116. The format is cell-based, human. The note with it: read-out: IC50 HCT116, 72 h incubation. In a few lines:
as §1

In assay [3] the test system is 3T3. The class given is cell-based, murine. Particulars: read-out: IC50 3T3, 72 h incubation, non-cancer fibroblasts. In a few lines:
as §1

Turning to `CON1C(=O)C2(CN=C(Nc3ccc(C)cc3)S2)c2ccccc21` (racemic) [Compound K-466, (±)-1-methoxy-2’-(4-methylphenylamino)spiro{indoline-3,5’-[4’,5’]-dihydrothiazol}-2-one], the IC50 in assay [1], in assay [2] and in assay [3] was above 100 µM in each case.

Consider `CC(C)(C)OC(=O)N1c2ccccc2C2(CN=C(Nc3ccc(Cl)cc3)S2)C1N1CCCCC1` (racemic) [Compound K-467, trans-(±)-1-(terc-buthoxycarbonyl)-2-(1-piperidyl)-2’-(4-chlorophenylamino)spiro{indoline-3,5’-[4’,5’]dihydrothiazol}], for which the IC50 in assay [1], in assay [2] and in assay [3] was above 100 µM in each case.

As to `COC1N(OC)c2ccccc2C12CN=C(Nc1ccc(C(F)(F)F)cc1)S2` (racemic) [Compound K-452, (±)-cis-1,2-dimethoxy-2’-(4-trifluoromethylphenylamino)spiro{indoline-3,5’[4’,5’]dihydrothiazol}], the IC50 in assay [1], in assay [2] and in assay [3] was above 100 µM throughout.

As for `CC(C)(C)OC(=O)N1c2ccccc2C2(CN=C(Nc3ccc(C(F)(F)F)cc3)S2)C1N1CCCCC1` (racemic) [Compound K-471, trans-(±)-1-(terc-buthoxycarbonyl)-2-(1-piperidyl)-2’-(4-trifluoromethylphenylamino)spiro{indoline-3,5’-[4’,5’]dihydrothiazol}], the IC50 in assay [1], in assay [2] and in assay [3] was above 100 µM in each case.

On to `CON1C(=O)C2(CN=C(Nc3ccc(Br)cc3)S2)c2ccccc21` (racemic) [Compound K-463, (±)-1-methoxy-2’-(4-bromophenylamino)spiro{indoline-3,5’-[4’,5’]-dihydrothiazol}-2-one], for which the figures for the IC50 in assay [1], in assay [2] and in assay [3] were 74.18 ± 0.001 µM, 33 ± 2.67 µM and 61.1 ± 2.25 µM, respectively.

Regarding `CON1C(=O)C2(CN=C(Nc3ccc(C(F)(F)F)cc3)S2)c2ccccc21` (racemic) [Compound K-465, (±)-1-methoxy-2’-(4-trifluoromethylphenylamino)spiro{indoline-3,5’-[4’,5’]-dihydrothiazol}-2-one], the IC50 amounted to 35.7 ± 6.49 µM in assay [1], 33.7 ± 2.78 µM in assay [2] and 34.9 ± 2.01 µM in assay [3].

Regarding `COC1N(OC)c2ccc(F)cc2C12CN=C(SC)S2` (racemic) [Compound K-462, (±)-cis-5-fluoro-1-methoxyspirobrassinolmethylether], the IC50 in assay [1], in assay [2] and in assay [3] was above 100 µM in each case.

As to `CSC(=O)NCc1c[nH]c2ccc(F)cc12` [Compound K-455, 5-fluorobrassitin], the IC50 in assay [1], in assay [2] and in assay [3] was above 100 µM in each case.

Regarding `COn1cc(CNC(=O)SC)c2cc(F)ccc21` [Compound K-459, 5-fluoro-1-methoxybrassitin], the IC50 in assay [1], in assay [2] and in assay [3] was above 100 µM each time.

The IC50 is the midpoint of a concentration-inhibition curve.
